Results on 22 compounds are retold here after article PMC12377187 (RSC Advances, 2025).

Assay [1] has as its system RD – rhabdomyosarcoma cell line. The experiment in a line: MTT cytotoxicity, RD cell line. Format: cell-based. The settings on record: 72 h. Summed up:
(§1)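 Cells seeded at 5000 per well in Eagle's MEM with 10% fetal calf serum, 2 mM L-glutamine, penicillin and streptomycin, then pre-incubated 24 h at 37 °C, 5% CO2. A concentration series of test compound in DMSO, with a reference drug, was applied for 72 h. MTT added for 4 h at 37 °C, formazan dissolved in ethanol, OD read at 570 nm. Inhibition calculated against blank and control absorbances.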

The subject of assay [2] is MDA-MB-231 – human breast cancer cell line. In words: MTT cytotoxicity, MDA-MB-231 cell line. Format: cell-based. The settings on record: MDA-MB-231, 72 h, read-out: IC50 MDA-MB-231. Summed up:
as §1

The next assay relates to SW620 cell line. As to conditions: cited from earlier work.
In another assay the test system is HT-29 cell line. The settings on record: cited from earlier work.
Setting [3] is: Rhabdomyosarcoma cell, read-out: IC50 RD, MTT, 72 h, mean ± SD.
Setting [4] is: read-out: IC50 RD, MTT, mean ± SD.

Usually IC50 stands for the midpoint of a concentration-inhibition curve.

Read-outs that look alike come from different tables or passages of the source.

With `O=c1c2cc(Cl)ccc2nc(-c2ccccc2)n1N=Cc1ccc(Cl)c(Cl)c1` [Compound 3, 6-Chloro-3-((3,4-dichlorobenzylidene)amino)-2-phenyl-4(3H)-quinazolone], the IC50 was found to be 246 ± 24.3 µM in assay [1] (setting [3]) and 91.5 ± 1.47 µM in assay [2].
Taken in the same sequence, the figures for `O=c1c2cc(Cl)ccc2nc(-c2ccccc2)n1N=Cc1cccc(O)c1` [Compound 9, 6-Chloro-3-((3-hydroxybenzylidene)amino)-2-phenyl-4(3H)-quinazolone] were 254 ± 14.2 µM and 84.4 ± 1.26 µM.
As to `O=c1c2cc(Cl)ccc2nc(-c2ccccc2)n1N=Cc1ccccc1` [Compound 21, 3-(Benzylideneamino)-6-chloro-2-phenyl-4(3H)-quinazolone], the IC50 came to 143 ± 12.7 µM in assay [1] (setting [3]) and 121 ± 9.35 µM in assay [2].
`O=c1[nH]cc(F)c(=O)[nH]1` [fluorouracil]: in the assay with SW620 cell line, the “inhibitory activity against SW620” value is 57.3%. The “inhibitory activity against HT-29” value in the assay on HT-29 cell line is given as 34.1%.
For `CCOc1ccc(C=Nn2c(-c3ccccc3)nc3ccc(Cl)cc3c2=O)cc1O` [Compound 10, 6-Chloro-3-((4-ethoxy-3-hydroxybenzylidene)amino)-2-phenyl-4(3H)-quinazolone], the IC50 in assay [1] (setting [3]) turned out to be 430 ± 72.9 µM; in assay [2], 85.5 ± 2.32 µM.
In the case of `O=c1c2cc(Cl)ccc2nc(-c2ccccc2)n1N=Cc1ccc(Br)cc1O` [Compound 7, 3-((4-Bromo-2-hydroxybenzylidene)amino)-6-chloro-2-phenyl-4(3H)-quinazolone], the figures for the IC50 in assay [1] (setting [3]), in assay [1] (setting [4]) and in assay [2] were 50 to 55 µM, 51.6 ± 1.19 µM and 8.79 ± 0.34 µM, respectively.
The matching figures for `O=c1c2cc(Cl)ccc2nc(-c2ccccc2)n1N=Cc1ccc2c(c1)OCO2` [Compound 6, 3-((Benzo[d][1,3]dioxol-5-ylmethylene)amino)-6-chloro-2-phenyl-4(3H)-quinazolone]: 50 to 55 µM, 54.5 ± 0.81 µM and 10.6 ± 0.67 µM.
Take `CC(=O)O[C@H]1C(=O)[C@@]2(C)[C@H]([C@H](OC(=O)c3ccccc3)[C@]3(O)C[C@H](OC(=O)[C@H](O)[C@@H](NC(=O)c4ccccc4)c4ccccc4)C(C)=C1C3(C)C)[C@]1(OC(C)=O)CO[C@@H]1C[C@@H]2O` [PTX, paclitaxel, reference compound]: the results for the 50% inhibitory concentration (IC50) in assay [1] (setting [3]) and in assay [2] were 0.58 ± 0.01 µM and 0.04 ± 0.02 µM, respectively.
The matching figures for `O=c1c2cc(Cl)ccc2nc(-c2ccccc2)n1N=Cc1cccc([N+](=O)[O-])c1` [Compound 16, 6-Chloro-3-((3-nitrobenzylidene)amino)-2-phenyl-4(3H)-quinazolone]: 82.3 ± 1.99 µM and 301 ± 27.1 µM.
As for `O=c1c2cc(Cl)ccc2nc(-c2ccccc2)n1N=Cc1ccco1` [Compound 15, 6-Chloro-3-((furan-2-ylmethylene)amino)-2-phenyl-4(3H)-quinazolone], the IC50 was 38.6 ± 1.07 µM in assay [1] (setting [3]) and 56.6 ± 5.37 µM in assay [2].
The matching figures for `COc1ccc(C=Nn2c(-c3ccccc3)nc3ccc(Cl)cc3c2=O)cc1O` [Compound 20, 6-Chloro-3-((3-hydroxy-4-methoxybenzylidene)amino)-2-phenyl-4(3H)-quinazolone]: 48.1 ± 3.97 µM and 198 ± 13.3 µM.
Taken in the same sequence, the figures for `O=c1c2cc(Cl)ccc2nc(-c2ccccc2)n1N=Cc1ccc([N+](=O)[O-])cc1` [Compound 2, 6-Chloro-3-((4-nitrobenzylidene)amino)-2-phenyl-4(3H)-quinazolone] were 151 ± 2.06 µM and 104 ± 3.63 µM.
The matching figures for `CN(C)c1ccc(C=Nn2c(-c3ccccc3)nc3ccc(Cl)cc3c2=O)cc1` [Compound 8, 6-Chloro-3-((4-(dimethylamino)benzylidene)amino)-2-phenyl-4(3H)-quinazolone]: 198 ± 18.9 µM and 101 ± 3.75 µM.
Regarding `O=c1c2cc(Cl)ccc2nc(-c2ccccc2)n1N=Cc1ccc(Cl)cc1Cl` [Compound 11, 6-Chloro-3-((2,4-dichlorobenzylidene)amino)-2-phenyl-4(3H)-quinazolone], the concentration for half-maximal inhibition (IC50) came to 251 ± 25.5 µM in assay [1] (setting [3]) and 99.4 ± 1.76 µM in assay [2].
Taken in the same sequence, the figures for `O=c1c2cc(Cl)ccc2nc(-c2ccccc2)n1N=Cc1ccccc1Cl` [Compound 12, 6-Chloro-3-((2-chlorobenzylidene)amino)-2-phenyl-4(3H)-quinazolinone] were 126 ± 6.2 µM and 321 ± 51.8 µM.
In the case of `CCOc1ccc(C=Nn2c(-c3ccccc3)nc3ccc(Cl)cc3c2=O)cc1` [Compound 17, 6-Chloro-3-((4-ethoxybenzylidene)amino)-2-phenyl-4(3H)-quinazolone], the IC50 in assay [1] (setting [3]) was 376 ± 8.08 µM; in assay [2], 194 ± 8.83 µM.
With `O=c1c2cc(Cl)ccc2nc(-c2ccccc2)n1N=Cc1cccnc1` [Compound 14, 6-Chloro-2-phenyl-3-((pyridin-3-ylmethylene)amino)-4(3H)-quinazolone], the values for the half-inhibitory concentration (IC50) in assay [1] (setting [3]) and in assay [2] were 136 ± 17 µM and 262 ± 43.9 µM, respectively.
Taken in the same sequence, the figures for `O=c1c2cc(Cl)ccc2nc(-c2ccccc2)n1N=Cc1c(F)cccc1Cl` [Compound 5, 6-Chloro-3-((2-chloro-6-fluorobenzylidene)amino)-2-phenyl-4(3H)-quinazolone] were 14.7 ± 0.68 µM and 148 ± 5.64 µM.
Taken in the same sequence, the figures for `COc1ccc(C=Nn2c(-c3ccccc3)nc3ccc(Cl)cc3c2=O)cc1OC` [Compound 13, 6-Chloro-3-((3,4-dimethoxybenzylidene)amino)-2-phenyl-4(3H)-quinazolone] were 130 ± 10.4 µM and 139 ± 4.04 µM.
As to `COc1cccc(C=Nn2c(-c3ccccc3)nc3ccc(Cl)cc3c2=O)c1` [Compound 18, 6-Chloro-3-((3-methoxybenzylidene)amino)-2-phenyl-4(3H)-quinazolone], the IC50 stood at 84.8 ± 9.35 µM in assay [1] (setting [3]) and 329 ± 47.2 µM in assay [2].
The matching figures for `O=c1c2cc(Cl)ccc2nc(-c2ccccc2)n1N=Cc1ccccc1O` [Compound 19, 6-Chloro-3-((2-hydroxybenzylidene)amino)-2-phenyl-4(3H)-quinazolone]: 51.1 ± 0.99 µM and 37.5 ± 0.63 µM.
Taken in the same sequence, the figures for `O=c1c2cc(Cl)ccc2nc(-c2ccccc2)n1N=Cc1ccc(F)cc1` [Compound 4, 6-Chloro-3-((4-fluorobenzylidene)amino)-2-phenyl-4(3H)-quinazolone] were 235 ± 8.29 µM and 21.6 ± 1.11 µM.
